These results are taken from ChEMBL document CHEMBL1143139, “Structure-activity studies on splitomicin derivatives as sirtuin inhibitors and computational prediction of binding mode” (J Med Chem, 2008).

Active and inactive are the calls of the source. The rule behind the calls is not given here.

The target in the first assay is T1, NAD-dependent protein deacetylase sirtuin-2 (Homo sapiens) (UniProt Q8IXJ6).
T1 sequence (whole entry): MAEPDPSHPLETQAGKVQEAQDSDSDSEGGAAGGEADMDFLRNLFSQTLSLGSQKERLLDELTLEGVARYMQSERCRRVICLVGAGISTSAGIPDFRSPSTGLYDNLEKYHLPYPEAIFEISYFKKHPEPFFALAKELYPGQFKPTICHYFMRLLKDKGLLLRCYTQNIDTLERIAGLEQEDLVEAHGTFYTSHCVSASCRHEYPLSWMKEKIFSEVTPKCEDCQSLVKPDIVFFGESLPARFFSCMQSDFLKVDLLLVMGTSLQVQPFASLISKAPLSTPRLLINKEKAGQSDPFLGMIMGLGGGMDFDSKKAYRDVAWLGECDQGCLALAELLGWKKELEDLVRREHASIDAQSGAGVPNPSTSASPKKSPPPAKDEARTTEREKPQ
Description: Inhibition of human recombinant Sirt2 expressed in Escherichia coli BL21 at 20 uM by fluorescent deacetylase assay. An outline of the steps:
(§1)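 Full-length human Sirt2, N-terminal His6 tag, expressed in E. coli BL21 (IPTG 0.1 mM, 2 h). 60 µL reaction with fluorescent acetyl-lysine substrate ZMAL 10.5 µM, NAD+ 500 µM, inhibitor from DMSO stock, 4 h at 37 °C. Deacetylated product developed by tryptic digest; fluorescence at ex 390/em 460 nm. Inhibition calculated versus no-inhibitor control; at least duplicate.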
The term inhibition denotes the percentage by which the read-out fell short of the control. Take `O=C1CC(c2ccccc2)c2c(ccc3cc(-c4ccc(-c5ccccc5)cc4)ccc23)O1` (stereo not drawn): the inhibition is 20.6%.
Same read-out and setting: under `COc1ccccc1C1CC(=O)Oc2ccc3cc(Br)ccc3c21` (stereo not drawn) stands 17.4%.
Take `O=C1CC(c2ccccc2)c2c(ccc3cc(-c4cccc(O)c4)ccc23)O1` (stereo not drawn): the inhibition worked out at 37.5%.
Still for that read-out and setting: the value for `COc1cc(C2CC(=O)Oc3ccc4cc(C)ccc4c32)ccc1C` (stereo not drawn) was 9.2%.
For the compound `O=C1CC(c2ccccc2)c2c(ccc3cc(-c4cccnc4)ccc23)O1` (stereo not drawn), the inhibition worked out at 18.4%.
As to `COc1cc(C2CC(=O)Oc3ccc4cc(Br)ccc4c32)ccc1C` (stereo not drawn), the inhibition amounted to 6.3%.
With `O=C1CC(c2ccccc2)c2c(ccc3cc(O)ccc23)O1` (stereo not drawn), the inhibition was 21.8%.
Turning to `O=C1CC(c2ccccc2)c2c(ccc3cc(-c4ccc5ccccc5c4)ccc23)O1` (stereo not drawn), the inhibition amounted to 15.1%.
As for `O=C1CCc2c(ccc3cc(Br)ccc23)O1`, the result was inactive.
Turning to `CC(=O)Nc1cccc(-c2ccc3c4c(ccc3c2)OC(=O)CC4c2ccccc2)c1` (stereo not drawn), the inhibition is 22.2%.
Same read-out and setting: the value for `Cc1ccc2c3c(ccc2c1)OC(=O)CC3c1cccc(O)c1` (stereo not drawn) was 15.4%.
As for `CC(C)(C)c1ccc(C2CC(=O)Oc3ccc4cc(Br)ccc4c32)cc1` (stereo not drawn), the inhibition turned out to be 46.8%.
As to `CC(=O)c1ccc2c3c(ccc2c1)OC(=O)CC3c1ccccc1` (stereo not drawn), the inhibition stood at 24%.
Turning to `O=C1CC(c2ccc(Cl)c(Cl)c2)c2c(ccc3cc(Br)ccc23)O1` (stereo not drawn), the inhibition is 42.3%.
In the case of `Cc1ccc2c3c(ccc2c1)OC(=O)CC3c1ccc(Cl)cc1` (stereo not drawn), the inhibition was 26.7%.
On the same count and under the same terms, the value for `O=C1CC(c2ccc(Cl)cc2)c2c(ccc3cc(Br)ccc23)O1` (stereo not drawn) was 28.5%; that for `CC(=O)Nc1cccc(C2CC(=O)Oc3ccc4cc(C)ccc4c32)c1` (stereo not drawn) was 17.1%.
For `O=C1CC(c2cccnc2)c2c(ccc3ccccc23)N1` (stereo not drawn), the result was inactive.
With `Cc1ccc2c3c(ccc2c1)OC(=O)CC3c1ccc(-c2ccccc2)cc1` (stereo not drawn), the inhibition came out at 28.3%.

In another assay the target is T2, NAD-dependent protein deacetylase sirtuin-2 (Homo sapiens, UniProt Q8IXJ6).
T2 sequence (Q8IXJ6 whole entry): T1 sequence (whole entry)
Description: Inhibition of human recombinant Sirt2 expressed in Escherichia coli BL21 by fluorescent deacetylase assay.
One may read the IC50 as the concentration that inhibits the measured activity by half. In the case of `O=C1CC(c2cccc(Br)c2)c2c(ccc3cc(Br)ccc23)O1` (stereo not drawn), the IC50 turned out to be 10.1 µM.
Regarding `Cc1ccc2c3c(ccc2c1)OC(=O)CC3c1cccc(C#N)c1` (stereo not drawn), the IC50 was 3.1 µM.
On the same count and under the same terms, the value for `O=C1CC(c2ccc(F)cc2)c2c(ccc3cc(Br)ccc23)O1` (stereo not drawn) was 7.9 µM; that for `Cc1ccc(C2CC(=O)Oc3ccc4cc(C)ccc4c32)cc1` (stereo not drawn) was 1.5 µM.
`O=C1CC(c2ccccc2)c2c(ccc3cc(I)ccc23)O1` (stereo not drawn): the 50% inhibitory concentration (IC50) stood at 19.5 µM.
The same measure, in the same setting: the value for `COc1cccc(C2CC(=O)Oc3ccc4cc(Br)ccc4c32)c1` (stereo not drawn) was 2.3 µM; that for `Cc1ccc2c3c(ccc2c1)OC(=O)CC3c1ccc(C)c(F)c1` (stereo not drawn) was 3.4 µM; that for `Cc1ccc(C2CC(=O)Oc3ccc4cc(Br)ccc4c32)cc1F` (stereo not drawn) was 2 µM.
In the case of `Cc1ccc2c3c(ccc2c1)OC(=O)CC3c1cccc(Br)c1` (stereo not drawn), the IC50 was found to be 9.8 µM.
Regarding `Cc1ccc(C2CC(=O)Oc3ccc4cc(Br)ccc4c32)cc1Cl` (stereo not drawn), the IC50 worked out at 2.3 µM.
Regarding `O=C1CC(c2ccc(F)c(F)c2)c2c(ccc3cc(Br)ccc23)O1` (stereo not drawn), the IC50 worked out at 19.7 µM.
Turning to `Cc1ccc2c3c(ccc2c1)OC(=O)C[C@@H]3c1ccccc1`, the IC50 came out at 3.4 µM.
Consider `Cc1ccc2c3c(ccc2c1)OC(=O)CC3c1ccccc1` (stereo not drawn), for which the IC50 came to 10.6 µM.
Take `COc1ccc(C2CC(=O)Oc3ccc4cc(Br)ccc4c32)cc1` (stereo not drawn): the IC50 was found to be 5.4 µM.
As for `O=C1CC(c2cccc(F)c2)c2c(ccc3cc(Br)ccc23)O1` (stereo not drawn), the IC50 worked out at 3.2 µM.
Take `Cc1ccc2c3c(ccc2c1)OC(=O)CC3c1cccc(C(N)=O)c1` (stereo not drawn): the IC50 is 20 µM.
Same read-out and setting: the value for `O=C1CC(c2ccccc2)c2c(ccc3cc(Br)ccc23)N1` (stereo not drawn) was 6.4 µM; that for `Cc1ccc([C@H]2CC(=O)Oc3ccc4cc(C)ccc4c32)cc1` was 1 µM; that for `Cc1cccc(C2CC(=O)Oc3ccc4cc(C)ccc4c32)c1` (stereo not drawn) was 4.4 µM.
On to `Cc1ccc(C2CC(=O)Oc3ccc4cc(Br)ccc4c32)cc1` (stereo not drawn), for which the IC50 came to 1.5 µM.
For the compound `O=C1CC(c2ccccc2)c2c(ccc3cc(Br)ccc23)O1` (stereo not drawn), the IC50 came out at 5.2 µM.

A further assay has as its system MCF7. Description: Induction of tubulin hyperacetylation in human MCF7 cells at 100 uM by Western blot. It is filed as functional, cell-based. An outline of the steps:
(§2)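 MCF-7 cells seeded at 500000/well, treated 24 h later with compound or DMSO for 8 h at 37 °C. PBS-washed cells lysed in Tris-HCl pH 7.5, EDTA, NaCl, 0.5% NP-40 plus protease inhibitors. Protein quantified by BCA before Western blotting.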
Background: Immunoblotting shows a protein as a band on a membrane.
`Cc1ccc([C@H]2CC(=O)Oc3ccc4cc(C)ccc4c32)cc1`: the outcome was Active.
`Cc1ccc(C2CC(=O)Oc3ccc4cc(Br)ccc4c32)cc1` (stereo not drawn): the outcome was Active.

The test system of a further assay is MCF7. Description: Induction of tubulin hyperacetylation in human MCF7 cells at 10 uM by Western blot. It is filed as functional, cell-based. An outline of the steps: as §2
As for `NC(=O)[C@H]1CCCCc2c1[nH]c1ccc(Cl)cc21`, the result was Active.
Turning to `O=C(CCCCCCC(=O)Nc1ccccc1)NO`, the result was Active.

Another assay concerns the target T1, NAD-dependent protein deacetylase sirtuin-2 (Homo sapiens). The experiment in a line: Inhibition of human recombinant Sirt2 expressed in Escherichia coli BL21 at 100 uM by fluorescent deacetylase assay. An outline of the steps:
as §1
Consider `Cc1ccc2c3c(ccc2c1)OC(=O)C[C@H]3c1ccccc1`, for which the inhibition was 41.8%.
As for `Cc1ccc([C@@H]2CC(=O)Oc3ccc4cc(C)ccc4c32)cc1`, the inhibition is 35.1%.

In the next assay the test system is MCF7. The experiment in a line: Antiproliferative activity against human MCF7 cells by MTT assay. It is filed as functional. Summed up: (§3)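 MCF-7 cells in RPMI-1640 with 10% FBS, L-glutamine and penicillin/streptomycin at 37 °C, 5% CO2; 5000 cells/well, compound or DMSO vehicle added 24 h after seeding, then 72 h exposure.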
(In general: Tetrazolium dyes change colour on reduction, which living cells bring about.)
In general, GI50 refers to the concentration at which growth is held to half of that of the control. Higher therefore signals lower sensitivity of the cells. Consider `Cc1ccc(C2CC(=O)Oc3ccc4cc(C)ccc4c32)cc1` (stereo not drawn), for which halving of growth (GI50) required 99 µM.
On the same count and under the same terms, the value for `Cc1ccc([C@H]2CC(=O)Oc3ccc4cc(C)ccc4c32)cc1` was 84 µM.
`Cc1ccc(C2CC(=O)Oc3ccc4cc(Br)ccc4c32)cc1` (stereo not drawn) showed a GI50 of 43 µM.

In a further assay the target is T1, NAD-dependent protein deacetylase sirtuin-2 (Homo sapiens). The experiment in a line: Inhibition of human recombinant Sirt2 expressed in Escherichia coli BL21 at 40 uM by fluorescent deacetylase assay. An outline of the steps: as §1
As to `NC(=O)c1ccc2c3c(ccc2c1)OC(=O)CC3c1ccccc1` (stereo not drawn), the outcome was inactive.
For `O=C1CC(c2ccccc2)c2c(ccc3ccccc23)N1` (stereo not drawn), the inhibition is 31.5%.
As to `O=C1CC(Cc2ccccc2)c2c(ccc3cc(Br)ccc23)O1` (stereo not drawn), the inhibition came to 21.1%.
The same measure, in the same setting: the value for `CCc1ccc2c3c(ccc2c1)OC(=O)CC3c1ccccc1` (stereo not drawn) was 25.6%.
`COc1ccc2ccc3c(c2c1)C(c1ccccc1)CC(=O)O3` (stereo not drawn): the result was inactive.
In the case of `O=C1CC(c2ccc(F)cc2)c2c(ccc3ccccc23)N1` (stereo not drawn), the inhibition was 16.9%.
As to `O=C1CC(c2ccccc2)c2c(ccc3ccccc23)O1` (stereo not drawn), the inhibition worked out at 49.1%.
Turning to `O=C1CC(c2ccccc2)c2c(ccc3cc(-c4ccccc4)ccc23)O1` (stereo not drawn), the inhibition turned out to be 26.2%.
`N#Cc1ccc2c3c(ccc2c1)OC(=O)CC3c1ccccc1` (stereo not drawn): the inhibition is 25.9%.
As to `O=C1CC(c2ccccc2)c2c(cc(Br)c3cc(Br)ccc23)O1` (stereo not drawn), the inhibition is 9.6%.
Regarding `O=C1CC(c2ccc(-c3ccccc3)cc2)c2c(ccc3ccccc23)N1` (stereo not drawn), the inhibition was 4.2%.

For another assay, the system named is MCF7. The experiment in a line: Growth inhibition of human MCF7 cells at 500 uM by MTT assay. It is filed as functional. Summed up:
as §3
Usually Inhibition stands for the change of the read-out against control, counted positive when it falls. A low value points to a response near the control. As to `Cc1ccc([C@@H]2CC(=O)Oc3ccc4cc(C)ccc4c32)cc1`, the Inhibition was 74%.
Regarding `O=C1CC(c2ccccc2)c2c(ccc3cc(-c4ccccc4)ccc23)O1` (stereo not drawn), the Inhibition is 57%.
On the same count and under the same terms, under `Cc1ccc2c3c(ccc2c1)OC(=O)CC3c1cccc(C(N)=O)c1` (stereo not drawn) stands 64%.
